What was measured:
T47D [1] = test: Antiproliferative activity against human T47D cells after 48 hrs by SRB assay; format: functional, cell-based
Summary of the method: (§1)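 Cells grown in RPMI-1640 with 5% heat-inactivated FCS, 1 mmol L-1 L-glutamine and 50 µg/mL gentamicin at 37 °C, 5% CO2. Seeded at 1000–2000 cells/well, 24 h later exposed 48 h to 5, 12, 25 and 50 µmol L-1. Fixed with 10% TCA 1 h at 4 °C, stained with 0.4% SRB, dye dissolved in Tris-HCl, OD 564 nm. IC50 from Boltzmann sigmoidal nonlinear regression.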

Aromatase = target: T1, Aromatase (Homo sapiens, UniProt P11511); test: Inhibition of aromatase activity in human T47D cells after 24 hrs; format: cell-based; conditions: for inhibition (INH): human, 24 h
T1 sequence (P11511 whole entry): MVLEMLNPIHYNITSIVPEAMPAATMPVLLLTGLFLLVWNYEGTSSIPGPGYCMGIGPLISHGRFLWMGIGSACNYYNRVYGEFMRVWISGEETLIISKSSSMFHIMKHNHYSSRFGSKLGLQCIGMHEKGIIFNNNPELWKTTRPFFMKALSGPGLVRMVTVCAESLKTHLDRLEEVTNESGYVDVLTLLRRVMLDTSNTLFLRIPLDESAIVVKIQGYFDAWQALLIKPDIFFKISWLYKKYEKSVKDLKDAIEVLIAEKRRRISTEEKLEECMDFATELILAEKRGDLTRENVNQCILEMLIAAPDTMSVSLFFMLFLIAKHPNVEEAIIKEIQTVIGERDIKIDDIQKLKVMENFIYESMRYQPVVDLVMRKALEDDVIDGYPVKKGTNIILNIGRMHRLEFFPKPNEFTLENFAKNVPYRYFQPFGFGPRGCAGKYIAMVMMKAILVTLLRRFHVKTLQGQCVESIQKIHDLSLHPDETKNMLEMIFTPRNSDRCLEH
Summary of the method: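 T47D cells in DMEM with 10% FBS, 10 µg/ml insulin and 1% penicillin-streptomycin. Plated at 1.2–1.8 × 10,000 cells/well. Treated 24 h with serial dilutions, then cellular aromatase activity measured and IC50 determined.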

T47D [2] = test: Induction of apoptosis in human T47D cells assessed as increase in caspase-9 level by ELISA relative to control; format: functional
Summary of the method: (§2)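 Caspase-8 and caspase-9 in T47D cells quantified with separate human ELISA kits, reported as ng/mL against untreated control cells.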

T47D [3] = test: Cell cycle arrest in human T47D cells assessed as accumulation at S phase at 8.1 uM by flow cytometry (reference value: 17.14%); format: functional
Summary of the method: (§3)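 Cell cycle distribution by flow cytometry in T47D cells, treated cells versus untreated control, at 8.1 µM; percentage of cells in G1, S and G2/M phases recorded.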

[4] = Cytotoxicity against human 184A1 cells after 48 hrs by SRB assay; format: cell-based; conditions: 184A1, 48 h; summary of the method: as §1
T47D [5] = test: Induction of apoptosis in human T47D cells (reference value: 2.13%); format: functional
T47D [6] = test: Cell cycle arrest in human T47D cells assessed as accumulation at G2/M phase at 8.1 uM by flow cytometry (reference value: 15.81%); format: functional; summary of the method: as §3
T47D [7] = test: Induction of apoptosis in human T47D cells assessed as increase in Bax/Bcl2 ratio at IC50 by qRT-PCR analysis relative to control; format: functional
T47D [8] = test: Induction of apoptosis in human T47D cells assessed as increase in caspase-8 level by ELISA relative to control; format: functional; summary of the method: as §2
T47D [9] = test: Cell cycle arrest in human T47D cells assessed as accumulation at G1 phase at 8.1 uM by flow cytometry (reference value: 64.92%); format: functional; summary of the method: as §3
T47D [10] = test: Induction of apoptosis in human T47D cells assessed as increase in BAX expression level at IC50 by qRT-PCR analysis relative to control; format: functional
T47D [11] = test: Cell cycle arrest in human T47D cells by flow cytometry; format: functional, cell-based; summary of the method: as §3
T47D [12] = test: Induction of apoptosis in human T47D cells assessed as decrease in Bcl-XL expression level at IC50 by qRT-PCR analysis relative to control; format: functional, cell-based

SMILES	IC50 (T47D [1])	inhibition (INH) (Aromatase)	other results
O=C(/C=C\Nc1ccc(S(=O)(=O)Nc2cnc3ccccc3n2)cc1)c1ccc2c(c1)Nc1ccccc1S2	21.4 µM	65.1%	IC50 (Aromatase): 8.9 µM
COc1cnc(NS(=O)(=O)c2ccc(N/C=C\C(=O)c3ccc4c(c3)Nc3ccccc3S4)cc2)nc1	83.2 µM		
Cc1cc(NS(=O)(=O)c2ccc(N/C=C\C(=O)c3ccc4c(c3)Nc3ccccc3S4)cc2)nc(C)n1	56.5 µM	35.88%	
NS(=O)(=O)c1ccc(N/C=C\C(=O)c2ccc3c(c2)Nc2ccccc2S3)cc1	67.6 µM	28.9%	
Cc1nnc(NS(=O)(=O)c2ccc(N/C=C\C(=O)c3ccc4c(c3)Nc3ccccc3S4)cc2)s1	71.4 µM		
O=C(/C=C\Nc1ccc(S(=O)(=O)Nc2ccnn2-c2ccccc2)cc1)c1ccc2c(c1)Nc1ccccc1S2	68.1 µM		
Cc1ccnc(NS(=O)(=O)c2ccc(N/C=C\C(=O)c3ccc4c(c3)Nc3ccccc3S4)cc2)n1	73.6 µM		
O=C(/C=C\Nc1ccc(S(=O)(=O)Nc2ccc3cn[nH]c3c2)cc1)c1ccc2c(c1)Nc1ccccc1S2	91.1 µM		
COc1cc(NS(=O)(=O)c2ccc(N/C=C\C(=O)c3ccc4c(c3)Nc3ccccc3S4)cc2)nc(OC)n1	58.1 µM	44.94%	
O=C(/C=C\Nc1ccc(S(=O)(=O)Nc2nccs2)cc1)c1ccc2c(c1)Nc1ccccc1S2	8.1 µM	68.32%	fold change (FC) (T47D [2]): 8.9; Activity (T47D [3]): 13.1%; IC50 [4]: 391 µM; Activity (T47D [5]): 23.2%; Activity (T47D [6]): 56.3%; Ratio (T47D [7]): 1e+08; fold change (FC) (T47D [8]): 34; Activity (T47D [9]): 7.4%; fold change (FC) (T47D [10]): 55000; Activity (T47D [11]): Dose-dependent effect; Activity (T47D [12]): Below limit of detection; IC50 (Aromatase): 5.67 µM
CN(C)/C=C\C(=O)c1ccc2c(c1)Nc1ccccc1S2	136 µM		
Cc1cc(C)nc(NS(=O)(=O)c2ccc(N/C=C\C(=O)c3ccc4c(c3)Nc3ccccc3S4)cc2)n1	50.7 µM	43.62%	
O=C(/C=C\Nc1ccc(S(=O)(=O)Nc2ncccn2)cc1)c1ccc2c(c1)Nc1ccccc1S2	61.3 µM	30.82%	
Cc1cc(NS(=O)(=O)c2ccc(N/C=C\C(=O)c3ccc4c(c3)Nc3ccccc3S4)cc2)on1	78.4 µM		
O=C(/C=C\Nc1ccc(S(=O)(=O)Nc2ccccn2)cc1)c1ccc2c(c1)Nc1ccccc1S2	8.8 µM	68.86%	IC50 (Aromatase): 6.7 µM
COc1cccc2c1C(=O)c1c(O)c3c(c(O)c1C2=O)C[C@@](O)(C(=O)CO)C[C@@H]3O[C@H]1C[C@H](N)[C@H](O)[C@H](C)O1 [DOXORUBICIN]	9.8 µM		
CC(=O)NS(=O)(=O)c1ccc(N/C=C\C(=O)c2ccc3c(c2)Nc2ccccc2S3)cc1	71.8 µM	40.52%	
Nc1ccc(S(=O)(=O)c2ccc(N/C=C\C(=O)c3ccc4c(c3)Nc3ccccc3S4)cc2)cc1	54.9 µM	31.92%	
O=C(/C=C\Nc1ccc(S(=O)(=O)c2ccc(N/C=C\C(=O)c3ccc4c(c3)Nc3ccccc3S4)cc2)cc1)c1ccc2c(c1)Nc1ccccc1S2	46.4 µM		
COc1ncnc(NS(=O)(=O)c2ccc(N/C=C\C(=O)c3ccc4c(c3)Nc3ccccc3S4)cc2)c1OC	82.2 µM		
Cc1noc(NS(=O)(=O)c2ccc(N/C=C\C(=O)c3ccc4c(c3)Nc3ccccc3S4)cc2)c1C	79.5 µM		
N=C(N)NS(=O)(=O)c1ccc(N/C=C\C(=O)c2ccc3c(c2)Nc2ccccc2S3)cc1	23.7 µM	72.22%	IC50 (Aromatase): 9.67 µM
